According to ChEMBL document CHEMBL4825662 (J Med Chem, 2021):
Converted amounts (≈) assume the structure as drawn. The source made the active and inactive calls. The rule behind the calls is not given here.

What was measured:
Human orthopneumovirus [1] = assay: Antiviral activity against Respiratory syncytial virus A Memphis 37b infected in human assessed as reduction in nasal mucus weight at 200 to 350 mg administered twice daily administered for 5 days; assay type: functional, organism-based; details: dose 200-350 mg, time 5.0 day
Method in brief: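 Healthy adult volunteers aged 18–45, with low pre-existing RSV antibody levels, were challenged on day 0 with about 4 log10 PFU RSV-A Memphis 37b. After infection was confirmed, they were randomised to 200 mg, 350 mg or placebo twice daily for 5 days. Post hoc analysis compared mean daily nasal mucus weight with placebo.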

[2] = Half life in human liver microsomes preincubated followed by NADPH addition and measured up to 45 mins by LC-MS/MS analysis; assay type: ADME, Microsome
Human orthopneumovirus [3] = assay: Antiviral activity against Respiratory syncytial virus A2 infected in Balb/C mouse assessed as reduction in viral titers in lung homogenates at 50 mg/kg, po treated 2 hrs prior to viral infection followed by compound redosing at 24 hrs and measured after 5 days post infection by plaque assay relative to control; assay type: functional, human respiratory syncytial virus; design: scale not given: the % may be the effect or the level left
Method in brief: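 Female Balb/C mice aged 7–8 weeks, 6 per group, received two oral doses 2 h before and 24 h after intranasal inoculation with 5 × 10⁶ pfu of RSV A2. Mice were euthanized on day 5. Lung homogenate titers were determined by plaque assay on Vero cells and expressed as a percentage of the control group.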

[4] = Half life in Beagle dog hepatocytes at 3 uM assessed per million cells measured up to 60 mins by LC-MS/MS analysis; assay type: ADME, cell-based, Canis lupus familiaris, Hepatocyte
Human orthopneumovirus [5] = assay: Antiviral activity against Respiratory syncytial virus A Memphis 37b infected in human assessed as reduction in AUC of total symptom score at 200 to 350 mg administered twice daily administered for 5 days; assay type: functional, organism-based; details: dose 200-350 mg, time 5.0 day
Method in brief: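 Phase 2a challenge study in healthy adults aged 18–45 with low serum RSV-specific antibodies, inoculated on day 0 with about 4 log10 PFU RSV-A Memphis 37b. After infection was confirmed, subjects were randomised to three equal groups: drug at 200 or 350 mg, or placebo, twice daily for 5 days. Read-out was AUC of total symptom score versus placebo.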

Human orthopneumovirus [6] = assay: Antiviral activity against Respiratory syncytial virus A by Plaque reduction assay; assay type: functional, organism-based
Method in brief: (§1)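 RSV A and B laboratory strains and low-passage clinical isolates were used to infect Vero or HepG2 cultures for 48 h with compound at 0.01 nM to 100 μM. Plaques were then detected by immunostaining.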

[7] = Oral bioavailability in Sprague-Dawley rat at 50 mg/kg administered via gavage measured after 0.02 to 24 hrs by tandem liquid chromatography/mass spectrometry; assay type: ADME, organism-based; details: in vivo, time 0.02-24 hrs
Human orthopneumovirus [8] = assay: Antiviral activity against Respiratory syncytial virus A Memphis 37b infected in human assessed as reduction in mean AUC of viral load at 350 mg administered twice daily administered for 5 days by cell-based infectivity assay; assay type: functional; design: scale not given: the % may be the effect or the level left; details: time 5 day
Method in brief: (§2)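 Healthy adult volunteers aged 18–45 with low serum pre-existing RSV-specific antibodies were challenged on day zero with about 4 log10 PFU of RSV-A Memphis 37b. Subjects were randomized into 3 equal groups: 200 mg, 350 mg or placebo twice daily for 5 days, begun after infection was confirmed. Viral load in nasal wash was measured by RT-qPCR or by cell-based infectivity assay, and AUC was compared with placebo.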

[9] = Antiviral activity against Respiratory syncytial virus B by Plaque reduction assay; assay type: functional; method in brief: as §1
Human orthopneumovirus [10] = assay: Antiviral activity against Respiratory syncytial virus A Memphis 37b infected in human assessed as reduction in mean AUC of viral load at 200 mg administered twice daily administered for 5 days by RT-qPCR analysis; assay type: functional; design: scale not given: the % may be the effect or the level left; details: time 5 day; method in brief: as §2
Human orthopneumovirus [11] = assay: Antiviral activity against Respiratory syncytial virus A Memphis 37b infected in human assessed as reduction in mean AUC of viral load at 350 mg administered twice daily administered for 5 days by RT-qPCR analysis; assay type: functional; design: scale not given: the % may be the effect or the level left; details: time 5 day; method in brief: as §2
[12] = Induction of toxicity in human at 175 to 350 mg; details: dose 175-350 mg
[13] = Cmax in Sprague-Dawley rat at 5 mg/kg, po administered via gavage measured after 0.02 to 24 hrs by tandem liquid chromatography/mass spectrometry; assay type: ADME, organism-based; design: route oral, dose 5 mg/kg, time upper 24 hrs, time lower 0.02 hrs; details: in vivo
Method in brief: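 Male Sprague–Dawley rats weighing 200–250 g, 3 per route, were used. The i.v. bolus was 1 mg/kg at 1 mg/mL in 40:60 dimethylacetamide/saline. Oral gavage doses were 5 or 10 mg/kg at 5 mg/mL in 1% methyl cellulose with 0.1% Tween 80. Heparinized blood was taken at 0.02–24 h (ten time points). Plasma was analyzed by LC-MS/MS after acetonitrile precipitation.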

[14] = Half life in Sprague-Dawley rat liver microsomes preincubated followed by NADPH addition and measured up to 45 mins by LC-MS/MS analysis; assay type: ADME, Microsome
[15] = Apparent permeability across apical to basolateral side in MDCK-MDR1 cells at 10 uM measured at 60 mins by LC-MS/MS analysis; assay type: ADME, cell-based, Canis lupus familiaris; details: dog, MDCK-MDR1
[16] = Half life in Beagle dog at 0.3 mg/kg, iv measured after 0.03 to 24 hrs by UHPLC-TOF method; assay type: ADME, organism-based, Canis lupus familiaris; details: in vivo, time 0.03-24 hrs
Method in brief: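 Dogs dosed IV as a suspension of amorphous solid. Serial blood at 2, 5, 15 min and 1, 2, 4, 8, 12, 24 h into heparinized tubes, centrifuged at 4 °C for 10 min at 3000g. Plasma snap-frozen and stored at −20 °C, then analysed by UHPLC-TOF.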

[17] = Thermodynamic solubility in PBS at 1 to 100 uM at pH 7.4 by HPLC-UV method; assay type: physicochemical; details: dose 1-100 µM, read-out: Therm_solubility
Salmonella typhimurium = assay: Genotoxicity in Salmonella typhimurium by Ames test; assay type: functional, organism-based; details: Salmonella enterica subsp. enterica serovar Typhimurium
[18] = Oral bioavailability in Beagle dog at 3 mg/kg measured after 0.03 to 24 hrs by UHPLC-TOF method; assay type: ADME, organism-based, Canis lupus familiaris; details: Beagle, in vivo, time 0.03-24 hrs
Method in brief: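 Dogs examined by a veterinary surgeon before each session, fed 2 h post-dose, water ad libitum, dosed as amorphous-solid suspension. Serial blood into heparinized tubes, centrifuged at 4 °C for 10 min at 3000g; plasma snap-frozen at −20 °C. IV sampling 2 min–24 h, oral 15 min–24 h. Plasma analysed by UHPLC-quadrupole-TOF MS.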

[19] = Oral bioavailability in Sprague-Dawley rat at 10 mg/kg administered via gavage measured after 0.02 to 24 hrs by tandem liquid chromatography/mass spectrometry; assay type: ADME, organism-based; details: in vivo, time 0.02-24 hrs
Method in brief: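 Male Sprague–Dawley rats (200–250 g), 3 per route. IV bolus at 1 mg/kg, 1 mg/mL in 40:60 dimethylacetamide/saline; oral gavage at 5 or 10 mg/kg, 5 mg/mL in 1% methyl cellulose, 0.1% Tween 80 in water. Serial blood at 0.02–24 h (ten points) into heparin, spun at 4 °C, plasma frozen; acetonitrile protein precipitation, ESI LC-MS/MS with matrix curve and internal standards.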

[20] = Clearance in CD1 mouse at 1 mg/kg, iv measured after 0.083 to 24 hrs by UHPLC-TOF method; assay type: ADME, organism-based; details: in vivo, time 0.083-24 hrs
[21] = Half life in Sprague-Dawley rat at 50 mg/kg, po measured after 0.02 to 24 hrs by UHPLC-TOF method; details: in vivo
[22] = Half life in Sprague-Dawley rat at 1 mg/kg, iv measured after 0.02 to 24 hrs by UHPLC-TOF method; assay type: ADME, organism-based; details: in vivo, time 0.02-24 hrs
[23] = tested on: Respiratory syncytial virus; assay: Antiviral activity against Respiratory syncytial virus Memphis 37b infected in human HEp2 cells treated over 10 serial passages by plaque assay; assay type: functional, organism-based; details: HEp-2

In the case of `NCc1ccc2c(c1)nc(CN1C(=O)C3(CC3)c3ccc(F)cc31)n2CCCC(F)(F)F` [SISUNATOVIR], the Activity (Human orthopneumovirus [1]) is reported as “Active”, the half-life [2] is reported as 32 min and the Activity (Human orthopneumovirus [3]) is reported as 98%. For the same compound, the half-life at 3 µM [4] was 580 min, the Activity (Human orthopneumovirus [5]) was “Active” and the IC50 (Human orthopneumovirus [6]) was 1.4 nM. It also gave a bioavailability [7] of 132%, an Activity (Human orthopneumovirus [8]) of 68.6% and an IC50 [9] of 1 nM. For the same compound, the Activity (Human orthopneumovirus [10]) was 55.25%, the Activity (Human orthopneumovirus [11]) was 63.05% and the Activity [12] was “Non-Toxic”. It also gave a Cmax [13] of 74.2 ng/mL, a half-life [14] of 80 min and a Papp A→B at 1 h, 10 µM [15] of 0.5 ×10⁻⁶ cm/s. The half-life [16] was 738 min, the solubility thermodynamic [17] was 417 µM (≈ 186 µg/mL) and the Activity (Salmonella typhimurium) was “Not toxic”. It also gave a bioavailability [18] of 44.2%, a bioavailability [19] of 102% and a clearance [20] of 47.9 mL/min/kg. For the same compound, the half-life [21] was 354 min, the half-life [22] was 108 min and the EC50 [23] was 89 nM.
